# Hits are enriched below; roughly 3.1% of the tested compounds scored in any of these assays.
# KCNK3 block: human KCNK3 channel inhibitors, primary screen, CHO cells, FluxOR thallium flux, B-score | 340,000 tested, 0.84% active | B-score at 10 µM | Potassium channel subfamily K member 3 (Homo sapiens), O14649 | FluxOR fluorescence; stronger effect = lower value | AID 602410, 2012;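 active = B-score under library mean minus 4 SD, starting fluorescence ratio at most library mean plus 5 SD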;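 also: more negative B-score means stronger inhibition of thallium flux through KCNK3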
# Target sequence (O14649 whole entry, looked up): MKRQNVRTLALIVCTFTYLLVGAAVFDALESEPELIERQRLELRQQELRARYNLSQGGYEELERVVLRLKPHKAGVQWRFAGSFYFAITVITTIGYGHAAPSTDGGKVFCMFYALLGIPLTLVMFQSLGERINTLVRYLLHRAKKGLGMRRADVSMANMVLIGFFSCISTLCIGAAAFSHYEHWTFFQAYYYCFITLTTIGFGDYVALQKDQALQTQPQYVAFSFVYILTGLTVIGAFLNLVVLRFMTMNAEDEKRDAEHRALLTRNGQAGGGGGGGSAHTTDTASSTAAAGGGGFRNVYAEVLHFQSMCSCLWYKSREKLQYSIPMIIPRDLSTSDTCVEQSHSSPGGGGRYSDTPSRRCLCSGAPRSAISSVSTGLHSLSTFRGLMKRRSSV
# hERG rescue: hERG rescue from dofetilide block, primary screen, cell-based, CHO-hERG, FluxOR thallium flux, dofetilide IC70. Voltage-gated inwardly rectifying potassium channel KCNH2 (Homo sapiens), Q12809. dofetilide IC70 present. activation (rescue from dofetilide block), less the hit threshold, % at 10 µM. 310,000 tested, 0.51% active. AID 1511, 2009;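 active = activation above the mean of controls blocked by dofetilide plus 5 SD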;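 also: thallium influx through hERG after potassium depolarization seen as dye fluorescence rise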
# KCNK9 block: KCNK9 potassium channel inhibitors, primary screen, HEK293 cells, thallium flux; AID 488922, 2010; 310,000 tested, 1.2% active; B-score at 10 µM; FluxOR thallium flux fluorescence; stronger effect = lower value; Potassium channel subfamily K member 9 (Homo sapiens), Q9NPC2;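 active = ratio B-score over 3 SD below the library mean, with starting fluorescence within 5 SD of its mean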;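 also: negative B-score means less thallium flux so channel inhibition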
# KCNQ1 act: potentiators or activators of KCNQ1 channel, primary screen, cell-based, thallium flux, high-throughput | Potassium voltage-gated channel subfamily KQT member 1 (Homo sapiens), P51787 | CHO-K1 KCNQ1, thallium flux FluxOR fluorescence; stronger effect = higher value | B-score at 10 µM | 310,000 tested, 0.35% active;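 active = fluorescence ratio B-score, a plate-corrected score, at least three library SD, with initial intensity B-score within 5 SD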
#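 Doses: Single concentration per compound, DMSO matched to controls | Test system: KCNQ1-transfected CHO-K1 cells | Timing: 90 min dye loading and 20 min compound exposure, both at room temperature | Measured by: Kinetic FluxOR thallium fluorescence, 10-s 1-Hz baseline, 110-s post-stimulus read | Medium: Assay buffer with matched DMSO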
# KCNQ1 inh: inhibitors of human KCNQ1 channel, primary screen, cell-based, thallium flux, high-throughput; B-score at 10 µM; CHO-K1 KCNQ1, FluxOR thallium flux fluorescence; stronger effect = higher value; 310,000 tested, 1.3% active; Potassium voltage-gated channel subfamily KQT member 1 (Homo sapiens), P51787;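 active = compounds whose thallium flux B-score, printed positive for inhibition, exceeds three library SD while starting fluorescence stays within three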;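 also: channel opened by potassium depolarization with thallium stimulus after 20 min compound exposure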
# * hit, by the source's call; i = inactive; / = no result given.
SMILES,KCNK3 block,hERG rescue,KCNK9 block,KCNQ1 act,KCNQ1 inh
CCCCCCCCn1c(N2CCN(c3cccc(Cl)c3)CC2)nc2c1c(=O)[nH]c(=O)n2C,i,-9.7,i,i,i
CCC(Cc1ccccc1)NS(=O)(=O)c1ccc2c(c1)NC(=O)C(C)S2 (configuration not stated),i,-3.2,i,i,i
NCCNc1ccc(C(=O)N2c3ccccc3Sc3ccccc32)cc1[N+](=O)[O-],i,-30.5,i,i,8*
CCOC(=O)c1cc(NC(=O)Nc2ccccc2Cl)c(C)nc1C,i,-11.9,i,i,i
Oc1ccccc1C1Nc2cccc3cccc(c23)N1,i,-5.8,i,i,i
Cc1ccc(Nc2nc(Nc3ccc(C)cc3)nc(SC3=NCCS3)n2)cc1,i,-7.8,i,i,i
COc1ccc(NC(=O)CCC(=O)c2cccs2)cc1Cl,i,-1.1,i,i,i
COc1ccc(C(CCNCc2ccc(OC(C)C)cc2)c2ccccc2OC)cc1 (configuration not stated),i,-19.8,i,i,6*
COc1cccc(-c2nnc(Nc3nc4c(F)cccc4s3)o2)c1,i,39.7*,i,35*,i
CCOc1ccc(C(=O)Nc2cc(C)on2)cc1OCC,i,4.9*,i,i,i
CCC(=O)Nc1cccc(-c2csc(-c3ccccc3)n2)c1,i,-10.4,-7.44*,i,i
COc1ccc(NC(=O)CN(C)C(=O)C2(c3ccccc3)CCCC2)cc1,i,/,/,/,/
O=C(Cc1ccccc1)NC1CCN(Cc2ccccc2)CC1,i,-2.1,i,i,i
COc1ccc(C)cc1NC(=O)C(OC(=O)c1cc(C)oc1C)c1ccccc1 (configuration not stated),i,-9.5,i,i,i
CCN(CC)S(=O)(=O)c1cccc(-c2nnc(SCCCC(=O)c3ccc(F)cc3)o2)c1,i,-11.9,i,i,i
CCCCn1cc(S(=O)(=O)c2ccccc2)c(=O)c2cc(C)ccc21,i,-9.4,i,i,i
CC(C)(C)OC(=O)N1CCN(c2ccc(NC(=O)c3ccco3)cc2)CC1,i,-8.8,i,i,i
CCC1(c2ccccc2)NC(=S)N(c2ccc(C)c(C)c2)N1 (configuration not stated),i,47.1*,i,91*,i
Cc1cccc(C(=O)Nc2ccc(S(=O)(=O)N3CCOCC3)cc2C)c1,i,-5.0,i,i,i
Cc1ccc(C)c(OCCCCn2cnc3ccccc3c2=O)c1,i,-9.0,i,i,i
c1ccc(-c2nc(N3CCN(c4ccccc4)CC3)nc(-n3ccnc3)n2)cc1,i,-14.0,-7.07*,i,i
Cc1c(Cl)cccc1NC(=S)NCCC(c1ccccc1)c1ccccc1,i,-4.5,i,i,11*
O=c1/c(=C/c2ccc(O)c([N+](=O)[O-])c2)sc2nc3ccccc3n12,i,/,/,/,/
COC(=O)c1ccccc1-c1ccc(/C=N/Nc2nc(N3CCCC3)nc(N3CCCC3)n2)o1,i,-13.8,i,i,6*
CC(C)NS(=O)(=O)c1ccc(Br)c(C(=O)OC(C)C(=O)NC2CCCCC2C)c1 (configuration not stated),i,-15.7,i,i,i
SMILES,KCNK3 block,hERG rescue,KCNK9 block,KCNQ1 act,KCNQ1 inh
Cc1ccc(C(C)C)c(OCC(=O)OCc2c(C)noc2C)c1,i,-6.8,-7.37*,i,i
CC(NC(=O)Nc1ccc(Cl)cc1)c1ccccc1 (configuration not stated),i,-7.8,i,i,i
Cc1ccccc1C(=O)N/N=C/c1cccc2ccccc12,i,-9.9,i,i,i
CC(=O)NCCOC(=O)Nc1sc(=S)n(C)c1C,i,-7.7,i,i,8*
COc1ccc(S(=O)(=O)N2CCN(C(=O)CC3CC4CCC3C4)CC2)cc1 (configuration not stated),i,/,/,/,/
COc1ccc(S(=O)(=O)N2CCOC23CCN(S(=O)(=O)c2cc(F)ccc2F)CC3)cc1,i,-7.0,i,i,i
CCCCCc1cc(O)c2c(C)cc(=O)oc2c1,i,-15.2,i,i,i
Cc1ccc(Cl)cc1N1CCN(S(=O)(=O)c2c(C)noc2C)CC1,i,-1.8,i,i,6*
Cc1ccc(S(=O)(=O)N(Cc2n[nH]c(=S)n2-c2ccccc2)c2cccc(Cl)c2)cc1,i,-19.3,i,i,6*
COCCC(C(=O)Oc1c(C(C)(C)C)cc(C)cc1C(C)(C)C)c1ccccc1 (configuration not stated),i,/,/,/,/
COc1ccc(-n2c(SCC(=O)N3CCCCC3)nnc2-c2cccnc2)cc1,i,6.4*,i,i,i
O=P(CCCCCCCCCP(=O)(c1ccccc1)c1ccccc1)(c1ccccc1)c1ccccc1,i,-29.8,-7.22*,i,i
CC(C)Oc1ccc(CNC(=O)CC(c2ccccc2)c2cc(Cl)ccc2O)cc1 (configuration not stated),i,-13.2,-7.32*,i,7*
CCCCCCc1cc2cc(C(N)=O)c(=N)oc2cc1O,/,-58.9,i,i,29*
O=C1c2ccccc2C(Nc2ccc(-c3nc4ccccc4[nH]3)cc2)N1Cc1ccco1 (configuration not stated),-10.8*,-13.1,i,i,i
Cc1ccc(NC(=S)N/N=C/c2c(Cl)cccc2Cl)c(C)c1,i,7.7*,i,i,i
COc1ccc(C2(c3ccc(OC)cc3)NC(=O)N(CC(=O)Nc3ccc(OC(F)F)cc3)C2=O)cc1,i,-1.6,i,i,9*
CCC(C(=O)NC1CCCCC1)N(Cc1cccs1)C(=O)c1snc(C(N)=O)c1N (configuration not stated),i,-16.2,i,i,6*
O=C(NC(=S)Nc1ccccc1N1CCOCC1)c1ccc(-c2ccccc2F)o1,i,-5.3,i,13*,i

# Source: PubChem BioAssay (Johns Hopkins Ion Channel Center)
